# SENP6 inh: blocks the human protease SENP6. inhibition, % at 10 µM. hit rate 1.8% among 330,000. Recombinant SENP6 catalytic domain, aminoluciferin luminescence. Q9GZR1;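 active = inhibition above about 50% at the single tested dose, limit read from the data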;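 also: plate controls were DMSO wells with enzyme for no effect and DMSO wells lacking enzyme for full effect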
# Platelet DG rel: modulates dense granule release in human platelets; human platelet-rich plasma, SFLLRN dense granule ATP release, luminescence; inhibition, %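 (compounds screened at 7.5 µM in platelet-rich plasma)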; hit rate 0.22% among 300,000;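 active = mean replicate score, as percent of positive control, at or above 50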
# SENP8 block-1: SENP8 (human) protease inhibition; Q96LD8; recombinant SENP8, Nedd8 substrate fluorescence; inhibition, % at 20 µM; hit rate 0.64% among 360,000; AID 602440; in the data active = inhibition mostly above about 40%, no sharp cut-off; inactive = mostly below about 27%
# SENP7 block: inhibitors of human SENP7 protease | recombinant SENP7, Z-RLRGG-aminoluciferin luminescence, 40 min | inhibition, % at 5 µM | hit rate 1.5% among 330,000;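 active = inhibition above about 50% at the single test dose, limit read from the data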;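 also: plate controls were DMSO with enzyme for no effect and no enzyme buffer wells for full effect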
# Target sequence (Q9BQF6 706-1050 limits assumed): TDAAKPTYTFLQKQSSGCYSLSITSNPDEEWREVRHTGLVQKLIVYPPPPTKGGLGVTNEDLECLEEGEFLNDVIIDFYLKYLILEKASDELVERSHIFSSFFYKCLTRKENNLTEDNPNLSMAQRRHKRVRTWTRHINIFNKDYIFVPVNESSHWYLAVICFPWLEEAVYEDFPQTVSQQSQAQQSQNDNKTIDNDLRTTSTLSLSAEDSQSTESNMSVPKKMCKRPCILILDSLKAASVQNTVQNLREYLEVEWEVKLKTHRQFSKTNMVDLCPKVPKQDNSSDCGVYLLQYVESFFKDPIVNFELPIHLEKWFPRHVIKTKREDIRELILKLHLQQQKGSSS
# SENP1 inh: inhibitors of human SENP1 SUMO protease catalytic domain | inhibition, % at 10 µM | recombinant SENP1 catalytic domain, CyPet-SUMO1-YPet FRET cleavage | hit rate 0.21% among 360,000 | Q9P0U3;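 active = inhibition at least 30% at 10 µM, raw YFP signal under a set limit, fluorescence ratio 0.5 to 1.5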;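 also: 0% = enzyme with DMSO and 100% = no enzyme wells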
# Target sequence (Q9P0U3 419-644 limits assumed): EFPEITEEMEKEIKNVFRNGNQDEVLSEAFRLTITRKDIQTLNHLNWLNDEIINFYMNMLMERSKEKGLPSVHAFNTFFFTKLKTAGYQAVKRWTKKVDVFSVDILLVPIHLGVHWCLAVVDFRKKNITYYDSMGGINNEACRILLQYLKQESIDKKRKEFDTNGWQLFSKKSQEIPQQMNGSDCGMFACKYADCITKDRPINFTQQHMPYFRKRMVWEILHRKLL
#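 system = hSENP1 catalytic domain, recombinant | reagent = SFCypet-SUMO1-SFYpet substrate at 25 nM | doses = one dose per compound, 10 µM, 0.5% DMSO | incubation = enzyme reaction for 50 min at room temperature, dark | measured by = FRET, CFP and YFP emission | controls = no-enzyme low, enzyme-DMSO high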
# SENP8 block-2: blocks the human protease SENP8. purified SENP8, Z-RLRGG-aminoluciferin cleavage, luminescence. AID 2540. Q96LD8. inhibition, % at 10 µM. hit rate 1.2% among 330,000; in the data active = inhibition above about 50%
# SENP8 conf: confirmation of human SENP8 protease inhibitors | hit rate 15% among 1,400 | purified SENP8, Nedd8-AMC/pro-Nedd8 cleavage fluorescence, 30 min | inhibition, % at 25 µM | shares compounds with SENP8 block-1 | AID 624319; in the data active = inhibition mostly above about 39%, no sharp cut-off; inactive = mostly below about 34%
# The depositor's hits bear a star; i = inactive; . = not tested or not shown. This is a sample that favours compounds with a hit; in the whole collection about 2.6% have one here.
SMILES,SENP6 inh,Platelet DG rel,SENP8 block-1,SENP7 block,SENP1 inh,SENP8 block-2,SENP8 conf
CCOC(=O)C1CCN(C(=O)Nc2ccc3oc(C)nc3c2)CC1,-9,0,46*,-4,3,7,6
CC(=O)Nc1cnc(/C=C\CCCO)cn1,.,.,-498,.,-5,.,.
Cc1cc(=O)[nH]c(N/N=C/c2cccs2)n1,0,3,7,-6,1,-13,.
CCOC(=O)c1c(C)[nH]c(C)c1C(=O)COC(=O)c1nn(CC)c(=O)c2ccccc12,.,.,10,.,3,.,.
O=C(NCc1ccccn1)c1ccc(NS(=O)(=O)c2ccccc2)cc1,6,-5,8,-4,-1,10,.
COc1ccc(C(=O)NCCNc2nc3ccc(C)cc3cc2C#N)cc1OC,-4,-4,-310,-2,-26,13,.
Cc1ccc(C(=O)N/N=C/c2ccc([N+](=O)[O-])s2)cc1,6,20,44*,12,-4,7,24
CN(C)c1ccc(NC(=O)C2C3C=CC(C3)C2C(=O)O)cc1 (stereo not given),26,-8,51*,9,8,0,4
O=C1N/C(=C\c2ccccc2)c2ccccc21,14,2,-130,1,1,-19,.
CC(=O)n1cc(CO)c2ccccc21,-9,-2,45*,-3,0,0,8
O=C(Nc1ccc(Cl)cc1)c1ccc(CN2CCc3ccccc3C2)cc1,14,1,47*,11,-2,-2,25
CCOC(=O)c1ccc(N2CSC3=C(C#N)C(c4ccc(OC)cc4OC)CC(=O)N3C2)cc1 (stereo not given),-14,5,52*,13,0,-7,12
O=C(c1ccc(Cl)c(S(=O)(=O)N2CCOCC2)c1)N1CCN(c2ccccc2)CC1,2,-6,0,-2,0,2,.
Cc1cc(C)n(-c2ccc(C(=O)N3CCN(c4ccccn4)CC3)cc2)n1,-17,.,-3,-6,2,-6,.
Cc1ccc(NC(=S)NNC(=O)c2cn(C)nc2C)cc1,5,4,43*,0,2,1,12
O=C(NCC1CCCO1)C1CC(=O)N(c2ccccc2)C1 (stereo not given),-18,-4,14,10,-1,5,.
CCOC(=O)C1CCN(c2ccc(Cl)nn2)CC1,16,1,16,12,2,-1,.
Cc1cc(NS(=O)(=O)c2ccc3c(c2)OCCO3)no1,-10,-4,42*,1,2,-3,23
O=C(N/N=C/c1ccc(N2CCOCC2)s1)c1ccc(O)cc1,.,.,i,.,-74,.,.
COc1ccc(OC)c(-n2c(N)c(C(=O)NCC3CCCO3)c3nc4ccccc4nc32)c1 (stereo not given),.,14,-478,.,-32,.,.
COc1cc(C(=O)Nc2nc3ccccc3[nH]2)cc(OC)c1OC,-9,-2,-2,4,0,2,.
CC(=O)N(\C=C/C=C/C=C1\Sc2ccccc2C1=O)c1ccccc1,21,3,-16,12,16,1,.
CC(=O)/C(=N/Nc1ccccc1[N+](=O)[O-])N1CCCc2ccccc21,0,27,41*,8,4,4,27
N#CC1=C(N)Oc2n[nH]c(-c3cccs3)c2C1c1cccs1 (stereo not given),33,4,59*,24,-1,11,15
COc1ccc(NCc2nc3ccccc3n2CCOc2ccccc2)cc1,12,0,17,17,-4,-5,.
SMILES,SENP6 inh,Platelet DG rel,SENP8 block-1,SENP7 block,SENP1 inh,SENP8 block-2,SENP8 conf
O=C(c1ncn(Cc2ccccc2)c1C(=O)N1CCc2ccccc2C1)N1CCc2ccccc2C1,-8,.,52*,-1,0,-8,58*
COc1cc(CNn2nnnc2N)ccc1OCc1c(Cl)cccc1Cl,1,3,44*,3,1,6,20
CN(CC(=O)Nc1cccc(F)c1)CC(=O)Nc1ccc(Cl)cc1[N+](=O)[O-],13,-2,42*,10,1,-2,16
CC(=O)c1cccc(NC(=O)c2cc3ccccn3n2)c1,19,-1,9,7,0,-1,.
Cc1ccc(NC(=S)N/N=C/c2ccc(OCCC(C)C)cc2)c(C)c1,-13,-2,41*,-8,-1,-10,18
Cc1cc(C)n(C(CC(=O)N2CCc3ccccc3C2)C(=O)O)n1 (stereo not given),-9,0,44*,2,-5,0,10
N#CC1=C(N)Oc2c(oc(CO)cc2=O)C1c1cccs1 (stereo not given),22,4,45*,4,0,0,30
Cc1ccc(-c2nnc(-c3ccncc3)n2-c2ccc(C)cc2)cc1,6,-2,62*,7,3,5,9
CCC(C)(C)C1CCC(=NNC(=S)Nc2ccccc2)CC1 (stereo not given),-10,7,45*,5,2,5,0
CC1(C)CC(=O)C=C(c2ccc(-c3ccc(OC(F)(F)F)cc3)cc2)C1=O,.,.,2,.,0,.,.
CCOc1ccc(OCC(=O)Nc2ccc(S(=O)(=O)Nc3cc(C)nc(C)n3)cc2)cc1,-11,-6,42*,-5,-1,-2,5
CCOc1ccc(N2C(=O)CC(n3nc(C)cc3C)C2=O)cc1 (stereo not given),-25,13,45*,-2,0,-4,5
O=C1CCCCN1CCCC(=O)N1CCCC(Nc2ccccc2)C1 (stereo not given),-13,-3,22,4,1,-8,.
COC(=O)c1ccc2nc(-c3ccc(F)cc3)c(CC3CCCCC3)n2c1,.,.,-405,.,-37,.,.
O=C(c1ccccc1)c1ccc(N2CCOCC2)cc1,.,.,-54,.,0,.,.
Nc1nc(-c2ccccc2)c(-c2ccccc2)s1,3,-1,-48,-1,1,4,.
COc1ccc(C(=O)Nc2ccc(NC(=O)C3CC3)nc2)cc1,-5,-11,3,-5,1,-5,.
COc1cccc(CNC(=O)CCS(=O)(=O)c2ccccc2Cl)c1,-12,.,1,5,2,-1,.
COc1ccc(OC)c(S(=O)(=O)N2CCC(C(=O)N3CCc4ccccc4C3)CC2)c1,-20,-3,44*,-12,4,-8,38
COc1cc(CNCc2ccc(Br)cc2)cc(OC)c1,-13,2,14,1,-1,1,.
O=C(O)c1ccc(N/N=C/c2cc3ccccc3nc2Cl)cc1,39,2,-103,6,-33,10,.

# Screens (PubChem BioAssay)
